According to ChEMBL document CHEMBL1133105, “Antimalarial, antitrypanosomal, and antileishmanial activities and cytotoxicity of bis(9-amino-6-chloro-2-methoxyacridines): influence of the linker” (J Med Chem, 2000):

Legend:
MRC5 [1] = experiment: Cytotoxicity on MRC-5 cells at 6.25 uM; format: functional; details: Homo sapiens
In short: (§1)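 MRC-5 human diploid embryonic lung cells seeded at 5 000/well, washed after 24 h, then given 2-fold drug dilutions (25, 12.5, 6.25, 3.13 µM) in RPMI + 5% FCS, final DMSO below 0.5%. Incubated 7 days at 37 °C, 5% CO2. MTT colorimetric read-out, scored as % reduction of absorbance at 540 nm versus untreated controls.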

Trypanosoma brucei [2] = experiment: Percentage of activity against Trypanosoma brucei at 6.25 uM; format: functional
In short: (§2)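 Bloodstream-form T. brucei in HMI-9 medium, 10 000 parasites/well, exposed to 12.5, 6.25, 3.13 and 1.56 µM drug for 4 days. Read-out is % inhibition of parasite multiplication. Macrophage toxicity judged on mouse primary peritoneal macrophages.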

Trypanosoma cruzi [3] = experiment: Percentage of activity against Trypanosoma cruzi at 12.5 uM; Toxic upon mouse primary peritoneal macrophages; format: functional, organism-based
In short: (§3)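 Mouse peritoneal macrophages, 30 000/well, infected after 24 h with about 100 000 T. cruzi trypomastigotes per well plus 2-fold drug dilutions (12.5–1.56 µM). Incubated 4 days at 37 °C, 5% CO2. Methanol-fixed, Giemsa-stained and scored microscopically as % reduction of total parasite load (free trypomastigotes plus intracellular amastigotes) versus untreated controls.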

MRC5 [4] = experiment: Cytotoxicity on MRC-5 cells at 25 uM; format: functional; details: Homo sapiens; in short: as §1
Trypanosoma cruzi [5] = experiment: In Vitro evaluation for the percentage of activity towards Trypanosoma cruzi at 6.25 uM Concentration; Toxic upon mouse primary peritoneal macrophages; format: functional, organism-based; in short: as §3
Trypanosoma brucei [6] = experiment: Percentage of activity against Trypanosoma brucei at 3.13 uM; format: functional; in short: as §2
Trypanosoma brucei [7] = experiment: In Vitro evaluation for the percentage of activity towards Trypanosoma brucei at 12.5 uM Concentration; Toxic upon mouse primary peritoneal macrophages; format: functional, organism-based; in short: as §2
Trypanosoma cruzi [8] = experiment: In Vitro evaluation for the percentage of activity towards Trypanosoma cruzi at 3.13 uM Concentration; Toxic upon mouse primary peritoneal macrophages; format: functional, organism-based; in short: as §3
MRC5 [9] = experiment: Cytotoxicity on MRC-5 cells at 12.5 uM; format: functional; details: Homo sapiens; in short: as §1
Leishmania infantum [10] = experiment: In Vitro evaluation for the percentage of activity towards Leishmania infantum at 1.56 uM Concentration; Toxic upon mouse primary peritoneal macrophages; format: functional, organism-based
In short: (§4)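 Starch-stimulated mouse peritoneal macrophages, 30 000/well, infected after 24 h with spleen-derived L. infantum amastigotes (10:1) together with 2-fold drug dilutions (12.5–1.56 µM). Incubated 7 days at 37 °C, 5% CO2. Wright-stained slides scored microscopically as % reduction of total parasite load or of infected macrophages. Uninfected treated cultures judged microscopically for macrophage toxicity.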

Leishmania infantum [11] = experiment: In Vitro evaluation for the percentage of activity towards Leishmania infantum at 3.13 uM Concentration; Toxic upon mouse primary peritoneal macrophages; format: functional, organism-based; in short: as §4
Trypanosoma brucei [12] = experiment: Percentage of activity against Trypanosoma brucei at 1.56 uM; format: functional; in short: as §2
Plasmodium falciparum [13] = experiment: In vitro sensitivity for Plasmodium falciparum FcB1R; format: functional, organism-based
In short: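 Asynchronous P. falciparum cultures in human erythrocytes (0.5% parasitemia, 1% haematocrit) exposed to serially diluted drug for 24 h at 37 °C. [3H]hypoxanthine (0.5 µCi/well) then added for a further 24 h. Uptake compared with drug-free controls on the same plate. IC50 taken from the concentration–response curve, averaged over independent experiments. DMSO ≤0.1%.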

Leishmania infantum [14] = experiment: Percentage of activity against Leishmania infantum at 6.25 uM; Toxic upon mouse primary peritoneal macrophages; format: functional, organism-based; in short: as §4
Trypanosoma cruzi [15] = experiment: Percentage of activity against Trypanosoma cruzi at 1.56 uM; format: functional; in short: as §3
Leishmania infantum [16] = experiment: Percentage of activity against Leishmania infantum at 12.5 uM Concentration; Toxic upon mouse primary peritoneal macrophages; format: functional, organism-based; in short: as §4
MRC5 [17] = experiment: Cytotoxicity on MRC-5 cells at 3.13 uM; format: functional; details: Homo sapiens; in short: as §1
Leishmania infantum [18] = experiment: Percentage of activity against Leishmania infantum at 1.56 uM; format: functional; in short: as §4
Plasmodium falciparum [19] = experiment: Growth inhibition of chloroquine-sensitive Plasmodium falciparum 3D7
Plasmodium falciparum [20] = experiment: Parasite growth inhibition against Plasmodium falciparum F32A; format: functional, organism-based
In short: (§5)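 Asynchronous cultures of each strain on human erythrocytes (0.5% parasitemia, 1% final hematocrit) were exposed to serially diluted drug for 24 h at 37 °C. Then 0.5 µCi [3H]hypoxanthine per well was added for 24 h. Incorporation was compared with a drug-free control on the same plate. IC50 was taken from the concentration-response curve as the mean of several independent experiments. DMSO was at most 0.1%.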

Plasmodium falciparum [21] = experiment: Parasite growth inhibition against Plasmodium falciparum K1; format: functional, organism-based; in short: as §5
Plasmodium falciparum [22] = experiment: Parasite growth inhibition against Plasmodium falciparum GP1; format: functional, organism-based; in short: as §5
Plasmodium falciparum [23] = experiment: Parasite growth inhibition against Plasmodium falciparum FCM29; format: functional, organism-based; in short: as §5
Leishmania infantum [24] = experiment: Percentage of activity against Leishmania infantum at 3.13 uM; format: functional; in short: as §4
Trypanosoma cruzi [25] = experiment: Percentage of activity against Trypanosoma cruzi at 3.13 uM; format: functional; in short: as §3
Plasmodium falciparum [26] = experiment: Parasite growth inhibition against Plasmodium falciparum W2; format: functional, organism-based; in short: as §5
Plasmodium falciparum [27] = experiment: Parasite growth inhibition against Plasmodium falciparum FCR3; format: functional, organism-based; in short: as §5
Trypanosoma brucei [28] = experiment: Percentage of activity against Trypanosoma brucei at 12.5 uM; format: functional; in short: as §2
Trypanosoma cruzi [29] = experiment: In Vitro evaluation for the percentage of activity towards Trypanosoma cruzi at 1.56 uM Concentration; Toxic upon mouse primary peritoneal macrophages; format: functional; in short: as §3
Trypanosoma cruzi [30] = experiment: Percentage of activity against Trypanosoma cruzi at 6.25 uM Concentration; format: functional; in short: as §3
Leishmania infantum [31] = experiment: Percentage of activity against Leishmania infantum 6.25 uM; format: functional; in short: as §4
Plasmodium falciparum [32] = experiment: Inhibition of Plasmodium falciparum F32A
Plasmodium falciparum [33] = experiment: Inhibition of Plasmodium falciparum 3D7
Plasmodium falciparum [34] = experiment: Inhibition of Plasmodium falciparum FCR3
Plasmodium falciparum [35] = experiment: Inhibition of Plasmodium falciparum W2
Trypanosoma cruzi [36] = experiment: Percentage of activity against Trypanosoma cruzi at 12.5 uM; format: functional; in short: as §3
Leishmania infantum [37] = experiment: In Vitro evaluation for the percentage of activity towards Leishmania infantum at 12.5 uM Concentration; format: functional; in short: as §4
MRC5 [38] = experiment: In Vitro cytotoxicity on MRC-5 cells; format: functional; details: Homo sapiens; in short: as §1

Structure (SMILES)	cytotoxicity at 6.25 µM (MRC5 [1]) [%]	Inhibition of parasite multiplication (Trypanosoma brucei [2]) [%]	Cytotoxicity (Trypanosoma cruzi [3])	cytotoxicity at 25 µM (MRC5 [4]) [%]	Cytotoxicity (Trypanosoma cruzi [5])	Parasite growth inhibition (Trypanosoma brucei [6]) [%]	Cytotoxicity (Trypanosoma cruzi [8])	cytotoxicity at 12.5 µM (MRC5 [9]) [%]	Cytotoxicity (Leishmania infantum [10])	Cytotoxicity (Leishmania infantum [11])	Percent inhibition of parasite multiplication (Trypanosoma brucei [12]) [%]	IC50 (Plasmodium falciparum [13]) [nM]	Cytotoxicity (Leishmania infantum [14])	Parasite load reduction (Trypanosoma cruzi [15]) [%]	Cytotoxicity (Leishmania infantum [16])	cytotoxicity at 3.13 µM (MRC5 [17]) [%]	Antileishmanial activity (% reduction of parasite load) (Leishmania infantum [18]) [%]	IC50 (Plasmodium falciparum [19]) [nM]	IC50 (Plasmodium falciparum [20]) [nM]	Inhibition of parasite multiplication (Trypanosoma brucei [28]) [%]	also measured
COc1ccc2nc3cc(Cl)ccc3c(NCCCN(CCCNc3c4ccc(Cl)cc4nc4ccc(OC)cc34)C(=O)CCN3CCCC3)c2c1	39	100	Toxic	76	Toxic	100	Toxic	65	Toxic	Toxic	100	91	Toxic	0	Toxic	37	–	–	–	–	Cytotoxicity (Trypanosoma brucei [7]): Toxic
COc1ccc2nc3cc(Cl)ccc3c(NCCCN(CCCNc3c4ccc(Cl)cc4nc4ccc(OC)cc34)C(=O)[C@@H](C)NC(=O)OC(C)(C)C)c2c1	84	100	Toxic	100	Toxic	100	–	84	–	–	100	33	Toxic	60	Toxic	81	95	57	89	–	IC50 (Plasmodium falciparum [21]): 23 nM; IC50 (Plasmodium falciparum [22]): 66 nM; IC50 (Plasmodium falciparum [23]): 11 nM; Percent antileishmanial activity (reduction of parasite load) (Leishmania infantum [24]): 99%; Reduction of T. cruzi parasite load (Trypanosoma cruzi [25]): 95%; IC50 (Plasmodium falciparum [26]): 18 nM; IC50 (Plasmodium falciparum [27]): 32 nM
COc1ccc2nc3cc(Cl)ccc3c(NCCCCNCCCNc3c4ccc(Cl)cc4nc4ccc(OC)cc34)c2c1	100	100	Toxic	100	Toxic	100	Toxic	100	Toxic	Toxic	100	61	Toxic	–	Toxic	100	–	–	–	100	Cytotoxicity (Trypanosoma cruzi [29]): Toxic
COc1ccc2nc3cc(Cl)ccc3c(NCCCN(CCCNc3c4ccc(Cl)cc4nc4ccc(OC)cc34)C(=O)C(C)NC(=O)OC(C)(C)C)c2c1 (stereo unspecified)	100	100	Toxic	100	–	100	–	100	–	–	100	31	–	0	Toxic	0	40	22	66	100	Reduction of T. cruzi parasite load (Trypanosoma cruzi [30]): 90%; IC50 (Plasmodium falciparum [21]): 12 nM; IC50 (Plasmodium falciparum [22]): 35 nM; IC50 (Plasmodium falciparum [23]): 11 nM; Antileishmanial activity (% reduction of parasite load) (Leishmania infantum [31]): 95%; Percent antileishmanial activity (reduction of parasite load) (Leishmania infantum [24]): 60%; Reduction of T. cruzi parasite load (Trypanosoma cruzi [25]): 40%; IC50 (Plasmodium falciparum [26]): 10 nM
OC(c1cc(C(F)(F)F)nc2c(C(F)(F)F)cccc12)C1CCCCN1 (stereo unspecified) [MEFLOQUINE]	–	–	–	–	–	–	–	–	–	–	–	6.9	–	–	–	–	–	–	–	–	IC50 (Plasmodium falciparum [32]): 62 nM; IC50 (Plasmodium falciparum [33]): 40 nM; IC50 (Plasmodium falciparum [34]): 36 nM; IC50 (Plasmodium falciparum [35]): 30 nM
COc1ccc2nc3cc(Cl)ccc3c(NCCCCNc3c4ccc(Cl)cc4nc4ccc(OC)cc34)c2c1	100	100	Toxic	100	Toxic	100	Toxic	100	Toxic	Toxic	100	18	Toxic	90	Toxic	100	–	–	–	100	–
COc1ccc2nc3cc(Cl)ccc3c(NCCCN3CCN(CCCNc4c5ccc(Cl)cc5nc5ccc(OC)cc45)CC3)c2c1	0	90	–	0	–	80	–	0	–	–	60	17	–	–	–	0	0	13	8	100	T. cruzi parasite load reduction (Trypanosoma cruzi [36]): 0%; Reduction of T. cruzi parasite load (Trypanosoma cruzi [30]): 0%; IC50 (Plasmodium falciparum [21]): 16 nM; IC50 (Plasmodium falciparum [22]): 11 nM; IC50 (Plasmodium falciparum [23]): 13 nM; Antileishmanial activity (% reduction of parasite load) (Leishmania infantum [31]): 0%; Percent antileishmanial activity (reduction of parasite load) (Leishmania infantum [24]): 0%; Reduction of T. cruzi parasite load (Trypanosoma cruzi [25]): 0%; IC50 (Plasmodium falciparum [26]): 12 nM; Percent inhibition of Leishmania infantum (Leishmania infantum [37]): 0%; IC50 (Plasmodium falciparum [27]): 18 nM
O=C(Cn1ccnc1[N+](=O)[O-])NCc1ccccc1 [BENZNIDAZOLE]	–	–	–	–	–	–	–	–	–	–	–	–	–	–	–	–	–	–	–	–	CC50 (MRC5 [38]): > 50000 nM
COc1ccc2nc3cc(Cl)ccc3c(NCCCN(CCCNc3c4ccc(Cl)cc4nc4ccc(OC)cc34)C(=O)C(NC(=O)OC(C)(C)C)C(C)C)c2c1 (stereo unspecified)	54	100	Toxic	60	Toxic	100	–	59	–	–	100	25	Toxic	70	Toxic	43	95	49	57	–	IC50 (Plasmodium falciparum [21]): 36 nM; IC50 (Plasmodium falciparum [22]): 83 nM; IC50 (Plasmodium falciparum [23]): 16 nM; Percent antileishmanial activity (reduction of parasite load) (Leishmania infantum [24]): 99%; Reduction of T. cruzi parasite load (Trypanosoma cruzi [25]): 90%; IC50 (Plasmodium falciparum [26]): 40 nM; IC50 (Plasmodium falciparum [27]): 22 nM
COc1ccc2nc3cc(Cl)ccc3c(NCCNCCNc3c4ccc(Cl)cc4nc4ccc(OC)cc34)c2c1	100	100	Toxic	100	Toxic	100	Toxic	100	Toxic	Toxic	100	63	Toxic	–	Toxic	100	–	–	–	100	Cytotoxicity (Trypanosoma cruzi [29]): Toxic
